From PMC8952960 (Nature chemistry, 2021)

Legend:
[1] = target: K351 of XRCC6 (Ku70) (Homo sapiens, UniProt P12956); experiment: competitive isoTOP-ABPP, XRCC6; format: binding
Procedure, shortened: (§1)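 Human cancer cell (MDA-MB-231, Ramos) soluble or membrane fractions at 1.8 mg·mL⁻¹, or live cells, were exposed to test compound or DMSO. Proteomes were then labelled with lysine probe 1 (100 µM, 1 h, 23 °C). Compound samples were clicked to light and DMSO samples to heavy TEV-biotin tags, then streptavidin-enriched, trypsinised, TEV-released and analysed by MS. R was taken as the median peptide ratio per lysine.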

[2] = target: Ku70/Ku80 heterodimer (Homo sapiens, UniProt P12956); experiment: Ku70/Ku80 heterodimerization assay; format: biochemical; details: pre-treatment of recombinantly expressed Ku70
Sequence of Ku70/Ku80 heterodimer (P12956 whole entry, one chain of several): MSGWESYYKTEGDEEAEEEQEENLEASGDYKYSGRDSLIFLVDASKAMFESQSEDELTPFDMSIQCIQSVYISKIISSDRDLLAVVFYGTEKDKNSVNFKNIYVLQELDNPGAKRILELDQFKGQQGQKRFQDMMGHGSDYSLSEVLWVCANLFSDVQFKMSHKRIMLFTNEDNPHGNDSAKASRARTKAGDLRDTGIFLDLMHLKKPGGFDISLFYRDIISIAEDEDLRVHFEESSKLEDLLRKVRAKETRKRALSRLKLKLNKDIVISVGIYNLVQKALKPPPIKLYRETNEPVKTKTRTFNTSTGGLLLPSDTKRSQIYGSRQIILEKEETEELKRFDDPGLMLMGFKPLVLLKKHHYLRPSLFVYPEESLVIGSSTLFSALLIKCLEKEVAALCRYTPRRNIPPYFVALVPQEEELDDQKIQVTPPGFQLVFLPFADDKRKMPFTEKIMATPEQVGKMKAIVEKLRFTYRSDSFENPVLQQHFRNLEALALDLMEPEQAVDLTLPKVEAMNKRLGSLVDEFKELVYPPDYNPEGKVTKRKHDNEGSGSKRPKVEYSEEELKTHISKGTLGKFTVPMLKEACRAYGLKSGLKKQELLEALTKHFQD

[3] = target: K351R mutant of Ku70 with Ku80 (Homo sapiens, UniProt P12956, K351R); experiment: Ku70/Ku80 heterodimerization assay, K351R mutant of Ku70; format: biochemical
Sequence of K351R mutant of Ku70 with Ku80 (P12956 whole entry K351R): as the sequence (P12956 whole entry, one chain of several) above, with K351R counted along it
Procedure, shortened: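 FLAG-Ku70 (WT or K351R) HEK293T lysates were sonicated in 1% NP-40 buffer with protease inhibitors and normalised to 1.0 mg·mL⁻¹. They were treated with test compound or DMSO (1 h, 23 °C), then mixed with WT Ku80 lysate (1.0 mg·mL⁻¹, 1 h, 23 °C). Anti-FLAG co-IP (1 h, 4 °C) and four washes in 0.2% NP-40 buffer followed, with anti-HA immunoblot read-out.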

[4] = target: preformed Ku70-Ku80 complex (Homo sapiens, UniProt P12956); experiment: treatment of preformed Ku70-Ku80 complex; format: biochemical; details: 1 h, 23 °C
Sequence of preformed Ku70-Ku80 complex (P12956 whole entry, one chain of several): as the sequence (P12956 whole entry, one chain of several) above
Procedure, shortened: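 Lysates of HEK293T cells co-expressing WT Ku80 with WT or K351R Ku70 were first anti-Flag co-immunoprecipitated (1 h, 4 °C). The captured complex was then exposed to test compound or DMSO at the stated concentrations (1 h, 23 °C), washed, and analysed by Western blot. Blots represent four independent experiments.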

[5] = target: T1, K53 of GSTT2B (Homo sapiens, UniProt P0CG30); experiment: competitive isoTOP-ABPP; format: binding
T1 sequence (P0CG30 1-244): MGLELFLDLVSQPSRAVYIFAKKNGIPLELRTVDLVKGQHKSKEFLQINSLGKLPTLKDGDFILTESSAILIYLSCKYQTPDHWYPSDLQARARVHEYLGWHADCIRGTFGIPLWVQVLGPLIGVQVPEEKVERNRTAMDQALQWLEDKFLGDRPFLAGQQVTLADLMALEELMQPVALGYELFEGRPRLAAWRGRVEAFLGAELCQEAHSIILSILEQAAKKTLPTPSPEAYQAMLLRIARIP
Procedure, shortened: as §1

[6] = target: T2, K404 of CPOX (Homo sapiens, UniProt P36551); experiment: competitive isoTOP-ABPP with probe P1, CPOX lysines; format: binding; details: R ≥ 4 defines liganded
T2 sequence (P36551 111-454): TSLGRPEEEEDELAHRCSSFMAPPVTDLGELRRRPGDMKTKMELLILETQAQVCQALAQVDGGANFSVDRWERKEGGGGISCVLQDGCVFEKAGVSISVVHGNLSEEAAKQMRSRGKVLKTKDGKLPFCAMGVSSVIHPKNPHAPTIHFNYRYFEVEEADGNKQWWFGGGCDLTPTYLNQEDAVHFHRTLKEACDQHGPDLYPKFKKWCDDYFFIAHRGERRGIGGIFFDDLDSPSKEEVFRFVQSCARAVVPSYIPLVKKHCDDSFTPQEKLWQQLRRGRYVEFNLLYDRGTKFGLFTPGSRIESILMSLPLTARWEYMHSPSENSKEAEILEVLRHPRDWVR
Procedure, shortened: as §1

[7] = target: T3, WT-CPOX (K404) (Homo sapiens, UniProt P36551); format: binding; details: compounds 50 µM, 1 h; gel-ABPP
T3 sequence (P36551 111-454): T2 sequence (P36551 111-454)

Sequence of K351 of XRCC6 (Ku70) (P12956 whole entry): as the sequence (P12956 whole entry, one chain of several) above

Q: What does the source list for `O=c1[nH]c2ccccc2c(=O)o1` [Compound 11e]?
A: liganding of K351 of XRCC6 [1]: liganded; blockade of Ku70 co-immunoprecipitation with Ku80 [2]: blocked co-immunoprecipitation with Ku80 in a concentration-dependent manner; blockade of co-immunoprecipitation of K351R mutant of Ku70 with Ku80 [3]: Neither 11e nor 33e blocked; effect on preformed Ku70-Ku80 complex [4]: does not block

Q: Which “engagement of K53 of GSTT2B by chemical proteomics” value [5] does the source give for `O=C(ON1C(=O)c2ccccc2C1=O)c1cc(C(F)(F)F)cc(C(F)(F)F)c1` [Compound 12a] here?
A: engaged

Q: What does the source list for `O=Cc1c(O)cc(O)cc1O` [Compound 28p]?
A: R value (DMSO/compound) for K404 of CPOX [6]: 3.3; blockade of P4 labelling of WT-CPOX [7]: partially blocked
